Bioassay records (PubChem BioAssay)
Shown are actives, neighbours in structure and some others; about 2.8% of the full set was active somewhere.
EP2 mod = EP2 receptor modulators, cAMP readout, primary screen, cell-based, HTRF cAMP, PGE2 stimulation; induction, % at 25 µM; AID 940, 2007; 260,000 compounds, 0.83% hits; EP2-expressing cells, cAMP HTRF FRET, PGE2 co-stimulation; Prostaglandin E2 receptor EP2 subtype (Homo sapiens), P43116;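 active = compounds whose cAMP rise, as percent of the full-agonist control response, exceeds 60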;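 also: rat C6 glioma line stably carrying human EP2 under a CMV promoter; the protocol text gives 20 µM as final concentration; 100% = response of wells given 1 µM PGE2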
Target sequence (P43116 whole entry, looked up): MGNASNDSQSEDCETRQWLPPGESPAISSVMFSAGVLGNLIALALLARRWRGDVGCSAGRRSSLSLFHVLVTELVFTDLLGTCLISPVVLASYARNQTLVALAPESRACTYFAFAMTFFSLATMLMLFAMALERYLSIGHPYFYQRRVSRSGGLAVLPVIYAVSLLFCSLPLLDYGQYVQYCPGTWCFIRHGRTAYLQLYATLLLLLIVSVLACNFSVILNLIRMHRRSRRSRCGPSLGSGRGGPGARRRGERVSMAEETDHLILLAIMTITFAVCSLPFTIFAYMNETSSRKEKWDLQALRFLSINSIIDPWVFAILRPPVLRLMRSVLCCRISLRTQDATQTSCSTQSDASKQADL
NPY-Y2 antag = NPY-Y2 receptor antagonists, primary screen, cell-based | Neuropeptide Y receptor type 2 (Homo sapiens), P49146 | NPY-Y2 expressing cells, antagonist mode | inhibition, % at 2.7 µM | 140,000 compounds, 0.99% hits | AID 793, 2007; in the data active = inhibition above about 17%;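 also: 0% = vehicle with agonist challenge and 100% = reference antagonist with challenge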
NPY Y1 blocker = NPY-Y1 receptor antagonists, primary screen, cell-based. Neuropeptide Y receptor type 1 (Homo sapiens), P25929. HEK293-CNG Y1 cells, membrane potential fluorescence; NPY at EC95, then isoproterenol. 200,000 compounds, 1% hits. inhibition, % at 3.6 µM;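 active = inhibition above the campaign mean inhibition of all tested compounds plus 3 SD, cut at about 20% in these data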;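 also: 0% = DMSO wells given NPY plus isoproterenol and 100% = isoproterenol alone without NPY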
Target sequence (P25929 whole entry, looked up): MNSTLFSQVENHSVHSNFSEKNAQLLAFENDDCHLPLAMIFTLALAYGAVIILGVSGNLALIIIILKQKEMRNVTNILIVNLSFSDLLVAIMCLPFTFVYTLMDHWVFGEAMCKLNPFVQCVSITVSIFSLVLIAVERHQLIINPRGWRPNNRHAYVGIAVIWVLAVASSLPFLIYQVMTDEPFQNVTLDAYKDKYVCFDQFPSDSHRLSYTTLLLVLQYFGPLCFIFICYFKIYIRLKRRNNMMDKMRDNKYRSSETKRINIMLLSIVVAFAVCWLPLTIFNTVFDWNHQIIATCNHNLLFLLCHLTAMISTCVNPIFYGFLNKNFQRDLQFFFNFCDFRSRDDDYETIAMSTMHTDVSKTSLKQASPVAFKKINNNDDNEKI
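Benchmarks – high control isoproterenol alone, low control NPY with isoproterenol · Material – HEK293 Y1/CNG channel cell line · Times – dye 3 h, compound 60 min room temperature, stimulation 45 min · Probe or stimulus – NPY (25 nM), isoproterenol (1 µM), Ro 20-1724 (25 µM) · Evaluation – % inhibition of NPY effect · Signal – fluorescence, membrane potential probe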
NPY1 pot ag = NPY-Y1 receptor potentiators or agonists, primary screen, cell-based; Neuropeptide Y receptor type 1 (Homo sapiens), P25929; NPY-Y1 expressing cells, potentiator/agonist activation; activation, % at 3.6 µM; 220,000 compounds, 0.37% hits; AID 1304, 2008; in the data active = activation above about 33%, passing the limit was not always enough;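 also: cells stimulated with NPY at EC10 then isoproterenol at EC100; 0% = low agonist plus stimulus and 100% = saturating agonist plus stimulus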
NPY-Y2 PAM-ag = NPY-Y2 potentiators or agonists, primary screen, cell-based; activation, % at 3.6 µM; Neuropeptide Y receptor type 2 (Homo sapiens), P49146; cells expressing NPY-Y2, potentiator/agonist read-out; 220,000 compounds, 0.45% hits; AID 1359, 2008; in the data active = activation above about 27%;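 also: cells stimulated with NPY near EC25 plus isoproterenol at EC100; 0% = vehicle plus submaximal agonist and 100% = vehicle plus saturating agonist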
EP2 antag = human EP2 receptor antagonists, primary screen, TR-FRET cAMP, C6 glioma cells; Prostaglandin E2 receptor EP2 subtype (Homo sapiens), P43116; C6 glioma cells expressing human EP2; cells stimulated with saturating PGE2; inhibition, % at 25 µM; 260,000 compounds, 0.52% hits;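 active = percent inhibition above 40 after rounding to a whole number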;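 also: rat C6 glioma host cells with rolipram phosphodiesterase inhibitor present; the protocol text gives 20 µM as final concentration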
NPY-Y1 antag ct = NPY-Y1 receptor antagonists, selectivity check, counter-screen for NPY-Y2 antagonist project, cell-based; shares compounds with NPY-Y2 antag; cell-based NPY-Y1 antagonism counterscreen; 710 compounds, 19% hits; inhibition, % at 3.6 µM; in the data active = inhibition above about 20%;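 also: cells challenged with NPY then isoproterenol with cAMP sensed through a CNG channel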
NPY-Y2 ant conf = NPY-Y2 receptor antagonists, retest of hits, confirmation, HEK293-CNG cells, membrane potential fluorescence, triplicate | shares compounds with NPY-Y2 antag | AID 1257, 2008 | HEK293 NPY-Y2 CNG channel | 710 compounds, 32% hits | inhibition, % at 2.8 µM;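 active = mean inhibition of triplicate wells above the hit cutoff set in the primary screen, cut at about 17% in these data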;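 also: 0% = DMSO with NPY challenge and 100% = BIIE0246 high control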
* marks the source's active call; other numbers are inactive results; · = no result shown.

SMILES | EP2 mod | NPY-Y2 antag | NPY Y1 blocker | NPY1 pot ag | NPY-Y2 PAM-ag | EP2 antag | NPY-Y1 antag ct | NPY-Y2 ant conf
Cc1cccc(CSC2=NCCN2C(=O)c2ccc(Br)o2)c1 | 27 | 20* | 13 | -18 | -17 | 16 | 17 | 31*
COc1cccc(CNc2nc3ccccc3n2CCN2CCCCC2)c1 | 25 | 19* | 14 | -27 | -16 | 5 | 13 | 16
O=C(Nc1ccc2c(c1)OCO2)c1nn(-c2ccccc2)c(=O)c2ccccc12 | 12 | 17* | -2 | -35 | -19 | 2 | 11 | 9
COc1cc(NC(=O)c2ccnc(N)c2)cc(C(=O)Nc2cccc(C(F)(F)F)c2)c1 | 1 | · | · | · | · | 16 | · | ·
N#Cc1c(NC(=O)C2CC(c3ccccc3Cl)=NO2)sc2c1CCC2 (centres undefined) | -18 | 15 | 8 | -34 | -26 | 3 | · | ·
O=C(c1ccccn1)N(Cc1ccco1)C1(C(=O)NC2CCCCC2)CCCCC1 | 5 | 32* | 19 | 2 | 1 | 8 | 11 | 6
Cc1ccc(C(=O)/C=C\C(=O)c2ccc(C)cc2)cc1 | 13 | 20* | 12 | -27 | -2 | 7 | 45* | 111*
Cc1nc(SC2CC(=O)N(c3ccccc3)C2=O)nc2c1CCCC2 (centres undefined) | -220 | 21* | 19 | -15 | -31 | 9 | 17 | 14
CN(/N=C/c1ccncc1)C1=NS(=O)(=O)c2ccccc21 | 16 | 21* | 4 | 25 | 4 | 5 | 2 | 1
CCCC[C@@H]1C[C@H]1[C@@H](NC(=O)c1cccs1)c1ccc(C(F)(F)F)cc1 | · | · | · | · | · | 12 | · | ·
COCCn1c(-c2ccc(Cl)cc2)cnc1SCC(=O)NCc1cccs1 | 25 | 18* | 5 | -6 | -18 | 11 | 14 | 10
CCc1cccc(CC)c1NC(=O)c1ccccc1CCc1ccccc1 | 23 | 19* | 2 | -48 | -6 | 8 | 28* | 17
c1ccc(N(c2ccccc2)c2nc(-n3ccnc3)nc(-n3ccnc3)n2)cc1 | -46 | 23* | 3 | 36 | 18 | 67* | 6 | 3
COc1ccc(C)cc1S(=O)(=O)Nc1cc(C)cc2cccnc12 | -7 | · | · | · | · | 2 | · | ·
Cc1ccc(S(=O)(=O)C(c2ccccc2)c2c(C)noc2C)cc1 (centres undefined) | 26 | 17* | 2 | -7 | -12 | 11 | 3 | 57*
O=C(/C=C/c1cccc(Cl)c1)c1nc2ccccc2[nH]1 | -10 | 18* | 3 | 4 | -10 | 15 | 12 | 34*
O=[N+]([O-])c1ccc(C2CCCC/C2=N/OCc2ccc(F)cc2)c([N+](=O)[O-])c1 (centres undefined) | 38 | 12 | 12 | -15 | -15 | 6 | · | ·
Cc1cc(C)c2[nH]c(=O)c(CN(C(=S)NCc3ccccc3)C3CCCCC3)cc2c1 | -26 | · | · | · | · | 16 | · | ·
Cc1cccnc1NCC(O)COc1ccccc1 (centres undefined) | 19 | -1 | -3 | -13 | 4 | 3 | · | ·
N=c1c2c(-c3ccccc3)c(-c3ccccc3)n(Cc3ccco3)c2ncn1Cc1ccccc1 | 7 | 21* | 3 | 56* | 54* | 20 | 2 | -4
Cc1cc(SCC(=O)Nc2ccc(S(N)(=O)=O)cc2)nc(-c2ccccc2)n1 | -26 | · | · | · | · | 10 | · | ·
CCCCn1c(Nc2ccccc2)nc2ccccc21 | 16 | 4 | 4 | 6 | -2 | 6 | · | ·
O=C(CN1CCC(n2c(C(F)(F)F)nc3cc(F)ccc32)CC1)NCc1ccco1 | -72 | · | · | · | · | 13 | · | ·
Cc1cccc(OCc2nc(C#N)c(NCc3ccc4c(c3)OCO4)o2)c1 | -66 | 27* | 12 | -32 | -23 | 16 | 15 | 13
O=C(Nc1cccc(S(=O)(=O)N2CCCCC2)c1)c1ccc2ccccc2n1 | -31 | 20* | 9 | -9 | -9 | 7 | 10 | 13
SMILES | EP2 mod | NPY-Y2 antag | NPY Y1 blocker | NPY1 pot ag | NPY-Y2 PAM-ag | EP2 antag | NPY-Y1 antag ct | NPY-Y2 ant conf
Cn1c(=O)c2c(nc(SCC(=O)N3c4ccccc4CCc4ccccc43)n2C)n(C)c1=O | 19 | 0 | 1 | 11 | -2 | -4 | · | ·
Cc1cc2ccccc2n2c(=O)n(CCNC(=O)C3CC(=O)N(C)C3)nc12 (centres undefined) | -28 | · | · | · | · | 4 | · | ·
Cc1cc(Cl)ccc1OCCCC(=O)N1CCCc2ccccc21 | 37 | 27* | 19 | -16 | -23 | · | 23* | 40*
O=C(/C=C/c1cccc2ccccc12)c1ccncc1 | 2 | 20* | -4 | -4 | 8 | 8 | 11 | 19*
O=C(COC(=O)/C=C/c1ccc(Cl)cc1)Nc1ccccc1-c1ccccc1 | -8 | 22* | -2 | 5 | 10 | 8 | 20 | 17*
O=C(O)CCN1CCOCC1 | 4 | -3 | 9 | -8 | 7 | 11 | · | ·
c1csc(C(c2nnnn2C2CCCCC2)N2CCN3CCCC3C2)c1 (centres undefined) | 3 | · | · | · | · | 6 | · | ·
Cc1n[nH]c(=S)n1/N=C/c1ccccc1OCc1ccc(Cl)cc1Cl | 1 | 17* | -1 | -16 | -11 | 6 | 27* | 54*
Cc1cc(OCC(=O)O/N=C(\N)c2ccccc2)ccc1Cl | 3 | 19* | 10 | -10 | -4 | 7 | 7 | 10
COC(=O)c1c(NC(=O)c2ccc(Cl)cc2Cl)sc(C(=O)Nc2ccc(OC)cc2)c1C | -20 | · | · | · | · | 9 | · | ·
COc1cccc(OCC(O)CN2CCOCC2)c1 (centres undefined) | 15 | 2 | -6 | 60* | 45* | 12 | · | ·
Cc1ccc(CNc2cc(C)nc3ncnn23)cc1 | -77 | · | · | · | · | 8 | · | ·
Cc1ccc2[nH]c(=O)c(C(c3nnnn3C3CCCC3)N3CCC(Cc4ccccc4)CC3)cc2c1 (centres undefined) | 25 | · | · | · | · | 7 | · | ·
O=C(CN1C(=O)C2CC=CCC2C1=O)N1CCN(c2ccc([N+](=O)[O-])cc2)CC1 (centres undefined) | -43 | · | · | -18 | 1 | 7 | · | ·
Cc1cc(C)nc(N/N=C/C2=C(N3CCOCC3)C(=C/c3ccccc3)/CC2)n1 | 29 | 76* | 17 | 0 | 6 | 5 | 56* | 72*
